Experimental data: ChEMBL document CHEMBL2396604, “Synthesis and structure activity relationship of tetrahydroisoquinoline-based potentiators of GluN2C and GluN2D containing N-methyl-D-aspartate receptors” (J Med Chem, 2013)
pEC50: −log10 of the molar value. The source made the active and inactive calls. No cut-off for these calls is given here.

Experiments:
[1] = molecular target: Ionotropic glutamate receptor NMDA 1/2D (Rattus norvegicus, UniProt P35439+Q62645); assay: Activity at rat recombinant GluN1/GluN2D receptor assessed as potentiation of glycine/glutamate-induced activation by two-electrode voltage clamp technique; format: protein-complex assay
[2] = molecular target: Glutamate NMDA receptor; Grin1/Grin2c (Rattus norvegicus, UniProt P35439+Q00961); assay: Activity at rat recombinant GluN1/GluN2C receptor assessed as potentiation of glycine/glutamate-induced activation by two-electrode voltage clamp technique; format: protein-complex assay
[3] = molecular target: Glutamate receptor 1 (Rattus norvegicus) (UniProt P19490); assay: Activity at rat recombinant GluA1 receptor expressed in Xenopus oocytes assessed as effect on glutamate-induced response by two-electrode voltage clamp technique; format: cell-based; details: Oocyte
Summary of the method: (§1)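 Oocytes injected with 1–5 ng cRNA, kept in Barth's solution at 15°C for 2–5 days. Clamped at -40 mV in 90 NaCl, 1.0 KCl, 0.5 BaCl₂, 0.005 EDTA, 10 HEPES (mM), pH 7.4, 23°C. Receptors activated by 100 µM glutamate with compound co-applied. GluK2 oocytes pretreated with 10 µM concanavalin A for 10 min. DMSO 0.05–0.5% final.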

[4] = molecular target: Glutamate NMDA receptor; Grin1/Grin2b (Rattus norvegicus) (UniProt P35439+Q00960); assay: Activity at rat recombinant GluN1/GluN2B receptor expressed in Xenopus oocytes assessed as potentiation of glycine/glutamate-induced effect at 100 uM by two-electrode voltage clamp technique relative to control; format: cell-based; details: Oocyte
Summary of the method: (§2)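 Two-electrode voltage clamp of oocytes at -40 mV, 2–5 days after cRNA injection. Bath solution (mM) 90 NaCl, 1.0 KCl, 0.5 BaCl₂, 0.005 EDTA, 10 HEPES, pH 7.4, 23°C. Compound applied with 100 µM glutamate plus 30 µM glycine; DMSO 0.05–0.5% final. Current expressed as percent of response without compound. For GluN2A, some oocytes were pretreated with 50 µM BAPTA-AM for 10 min or injected with K-BAPTA.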

[5] = molecular target: Glutamate receptor ionotropic, kainate 2 (Rattus norvegicus) (UniProt P42260); assay: Activity at rat recombinant GluK2 receptor expressed in Xenopus oocytes assessed as effect on glutamate-induced response by two-electrode voltage clamp technique; format: cell-based; details: Oocyte; summary of the method: as §1
[6] = molecular target: Glutamate NMDA receptor; Grin1/Grin2c (Rattus norvegicus) (UniProt P35439+Q00961); assay: Activity at rat recombinant GluN1/GluN2C receptor expressed in Xenopus oocytes assessed as potentiation of glycine/glutamate-induced activation at 100 uM by two-electrode voltage clamp technique relative to control; format: cell-based; details: Oocyte; summary of the method: as §2
[7] = molecular target: Glutamate NMDA receptor; Grin1/Grin2a (Rattus norvegicus) (UniProt P35439+Q00959); assay: Activity at rat recombinant GluN1/GluN2A receptor expressed in Xenopus oocytes assessed as potentiation of glycine/glutamate-induced effect at 100 uM by two-electrode voltage clamp technique relative to control; format: cell-based; details: Oocyte; summary of the method: as §2

Glutamate receptor ionotropic, kainate 2 (Rattus norvegicus), sequence (P42260 whole entry): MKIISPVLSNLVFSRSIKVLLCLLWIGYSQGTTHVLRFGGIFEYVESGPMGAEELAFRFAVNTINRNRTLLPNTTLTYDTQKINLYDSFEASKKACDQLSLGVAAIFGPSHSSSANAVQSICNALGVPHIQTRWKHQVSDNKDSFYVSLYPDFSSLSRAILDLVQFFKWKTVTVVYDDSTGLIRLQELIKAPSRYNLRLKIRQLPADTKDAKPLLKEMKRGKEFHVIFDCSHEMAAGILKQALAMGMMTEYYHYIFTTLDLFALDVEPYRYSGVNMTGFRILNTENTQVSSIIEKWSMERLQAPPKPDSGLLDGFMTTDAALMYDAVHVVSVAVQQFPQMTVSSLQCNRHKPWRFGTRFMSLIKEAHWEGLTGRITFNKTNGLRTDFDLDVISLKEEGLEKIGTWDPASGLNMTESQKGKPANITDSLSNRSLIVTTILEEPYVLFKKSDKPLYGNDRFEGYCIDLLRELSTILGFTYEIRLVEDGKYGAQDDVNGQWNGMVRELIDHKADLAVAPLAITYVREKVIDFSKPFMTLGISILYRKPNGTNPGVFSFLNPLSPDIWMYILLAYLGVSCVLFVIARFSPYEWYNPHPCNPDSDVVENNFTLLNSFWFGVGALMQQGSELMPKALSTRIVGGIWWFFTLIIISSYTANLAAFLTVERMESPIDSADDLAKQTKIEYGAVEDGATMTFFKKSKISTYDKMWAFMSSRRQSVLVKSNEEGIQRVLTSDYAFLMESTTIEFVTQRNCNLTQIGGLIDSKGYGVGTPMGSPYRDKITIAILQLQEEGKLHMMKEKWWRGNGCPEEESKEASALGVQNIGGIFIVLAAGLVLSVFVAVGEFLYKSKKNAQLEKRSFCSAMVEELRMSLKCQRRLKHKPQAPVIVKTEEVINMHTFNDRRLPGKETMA
Ionotropic glutamate receptor NMDA 1/2D, sequence (Q62645 whole entry, other chains not shown): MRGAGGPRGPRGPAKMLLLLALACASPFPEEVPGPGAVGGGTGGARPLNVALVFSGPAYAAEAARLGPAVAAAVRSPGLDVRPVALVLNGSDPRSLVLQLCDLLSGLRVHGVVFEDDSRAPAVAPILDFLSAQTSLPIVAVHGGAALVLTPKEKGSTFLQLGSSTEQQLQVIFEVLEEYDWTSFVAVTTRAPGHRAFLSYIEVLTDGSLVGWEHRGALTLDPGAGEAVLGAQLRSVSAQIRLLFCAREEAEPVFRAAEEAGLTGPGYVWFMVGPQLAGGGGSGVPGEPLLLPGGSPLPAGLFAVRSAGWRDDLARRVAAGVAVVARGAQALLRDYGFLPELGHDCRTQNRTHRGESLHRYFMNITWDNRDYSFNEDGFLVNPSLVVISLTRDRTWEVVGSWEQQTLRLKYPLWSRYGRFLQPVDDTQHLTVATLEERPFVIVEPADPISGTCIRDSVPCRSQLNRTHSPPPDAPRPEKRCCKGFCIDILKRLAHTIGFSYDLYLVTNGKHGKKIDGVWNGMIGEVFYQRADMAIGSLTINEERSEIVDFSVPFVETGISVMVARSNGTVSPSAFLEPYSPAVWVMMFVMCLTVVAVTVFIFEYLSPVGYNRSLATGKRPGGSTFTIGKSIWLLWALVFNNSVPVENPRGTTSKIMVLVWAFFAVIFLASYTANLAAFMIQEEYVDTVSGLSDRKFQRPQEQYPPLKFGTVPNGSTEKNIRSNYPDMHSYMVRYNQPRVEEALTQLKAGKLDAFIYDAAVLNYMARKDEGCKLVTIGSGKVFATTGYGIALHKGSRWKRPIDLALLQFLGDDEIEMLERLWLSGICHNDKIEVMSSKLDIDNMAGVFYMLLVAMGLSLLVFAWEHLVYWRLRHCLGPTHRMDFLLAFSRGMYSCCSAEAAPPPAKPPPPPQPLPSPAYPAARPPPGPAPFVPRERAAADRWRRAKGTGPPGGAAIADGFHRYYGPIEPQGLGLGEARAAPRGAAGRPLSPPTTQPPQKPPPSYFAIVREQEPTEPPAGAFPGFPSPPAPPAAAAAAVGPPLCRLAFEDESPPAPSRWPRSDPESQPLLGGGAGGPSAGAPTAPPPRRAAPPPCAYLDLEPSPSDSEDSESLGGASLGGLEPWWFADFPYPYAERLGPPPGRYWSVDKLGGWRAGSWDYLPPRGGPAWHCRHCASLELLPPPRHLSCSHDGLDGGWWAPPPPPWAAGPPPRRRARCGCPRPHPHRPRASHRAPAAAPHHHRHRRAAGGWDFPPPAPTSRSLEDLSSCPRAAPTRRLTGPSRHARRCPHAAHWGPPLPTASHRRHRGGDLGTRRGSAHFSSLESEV
Glutamate receptor 1 (Rattus norvegicus), sequence (P19490 whole entry): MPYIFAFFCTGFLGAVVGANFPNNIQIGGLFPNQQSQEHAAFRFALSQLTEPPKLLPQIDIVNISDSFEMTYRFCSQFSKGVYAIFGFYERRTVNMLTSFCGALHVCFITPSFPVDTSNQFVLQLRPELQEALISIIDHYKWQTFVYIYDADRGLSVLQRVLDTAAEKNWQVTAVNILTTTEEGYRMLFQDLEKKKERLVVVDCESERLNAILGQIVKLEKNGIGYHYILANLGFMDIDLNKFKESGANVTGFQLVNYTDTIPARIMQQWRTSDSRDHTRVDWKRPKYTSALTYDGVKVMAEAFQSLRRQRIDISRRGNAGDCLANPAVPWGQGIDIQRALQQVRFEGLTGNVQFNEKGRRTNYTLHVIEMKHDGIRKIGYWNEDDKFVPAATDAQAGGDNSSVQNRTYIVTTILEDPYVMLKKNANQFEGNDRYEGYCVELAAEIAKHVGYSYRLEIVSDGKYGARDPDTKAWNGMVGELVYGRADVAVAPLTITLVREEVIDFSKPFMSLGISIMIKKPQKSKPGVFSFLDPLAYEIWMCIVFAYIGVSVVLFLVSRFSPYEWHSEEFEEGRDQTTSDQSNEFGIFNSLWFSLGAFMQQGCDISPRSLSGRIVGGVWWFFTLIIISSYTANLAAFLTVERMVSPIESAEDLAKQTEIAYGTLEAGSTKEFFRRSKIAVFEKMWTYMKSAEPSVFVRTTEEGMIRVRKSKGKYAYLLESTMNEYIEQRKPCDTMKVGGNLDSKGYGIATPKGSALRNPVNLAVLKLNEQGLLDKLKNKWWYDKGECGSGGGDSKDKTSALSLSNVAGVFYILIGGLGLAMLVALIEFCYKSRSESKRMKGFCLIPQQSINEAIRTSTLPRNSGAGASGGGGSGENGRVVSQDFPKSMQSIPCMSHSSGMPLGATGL

Compound	pEC50 [1]	pEC50 [2]	Activity [3]	also measured
COc1cc2c(cc1OC)C(COc1ccc(N(C)C)cc1)N(C(=O)c1cccc(Br)c1)CC2 (racemic)		4.92		
COc1ccc(OCC2c3cc(OC)c(OC)cc3CCN2C(=O)c2cccc(C#N)c2)cc1 (racemic)	5.11	4.54	inactive	
COc1ccc(OCC2c3cc(OC)c(OC)cc3CCN2C(=O)c2cccc(C)c2)cc1 (racemic)	5.26	5.21		
COc1ccc(OCC2c3ccc(OC)cc3CCN2C(=O)c2cccc(C(C)=O)c2)cc1 (racemic)	4.49	4.68		
COc1ccc(OCC2c3c(cc(OC)cc3OC)CCN2C(=O)c2cccc(Br)c2)cc1 (racemic)	5.11	5.05		
COc1ccc(OCC2c3c(cc(OC)cc3OC)CCN2C(=O)c2ccccc2)cc1 (racemic)	4.85	5.00		
COc1ccc(OCC2c3cc(OC)c(OC)cc3CCN2C(=O)N2CCOCC2)cc1 (racemic)				Activity [4]: Active
CCOc1ccc(OCC2c3cc(OC)c(OC)cc3CCN2C(=O)c2cccc(Br)c2)cc1 (racemic)				Activity [4]: Active
COc1ccc(OCC2c3cc(OC)c(OC)cc3CCN2C(=O)c2cccs2)cc1 (racemic)		5.05		
COc1ccc(CCC2c3cc(OC)c(OC)cc3CCN2C(=O)c2cccc(Cl)c2)cc1 (racemic)			inactive	
COc1ccc(OCC2c3cc4c(cc3CCN2C(=O)c2cccc(Cl)c2)OCO4)cc1 (racemic)	5.13	4.80	inactive	
COC(=O)c1ccc(OCC2c3cc(OC)c(OC)cc3CCN2C(=O)c2cccc(Cl)c2)cc1 (racemic)				Activity [4]: Active
COc1ccc(OCC2c3cc(OC)c(OC)cc3CCN2C(=O)c2ccc3ccccc3c2)cc1 (racemic)			inactive	Activity [6]: 136%
COc1ccc(OCC2c3cc(OC)c(OC)cc3CCN2C(=O)c2ccc(Cl)c(Cl)c2)cc1 (racemic)	4.62	4.68		
COc1cc2c(cc1OC)CN(C(=O)c1cccc(Br)c1)CC2				Activity [7]: 70%
COc1ccc(OCC2c3ccc(OC)cc3CCN2C(=O)c2cccc(Cl)c2)cc1 (racemic)			inactive	

Compound	pEC50 [1]	pEC50 [2]	Activity [3]	also measured
COc1ccc(/C=C/C2c3cc(OC)c(OC)cc3CCN2C(=O)c2ccccc2)cc1 (racemic)	4.46	4.46	inactive	
COc1ccc(OCC2c3cc(OC)c(OC)cc3CCN2C(=O)c2cccc(F)c2)cc1 (racemic)	5.15	5.14	inactive	Activity [5]: inactive
COc1ccc(OCC2c3ccc(OC)cc3CCN2C(=O)c2ccccc2)cc1 (racemic)	5.24	5.12		
CCc1ccc(OCC2c3cc(OC)c(OC)cc3CCN2C(=O)c2ccccc2)cc1 (racemic)		4.64		
COc1ccc(OCC2c3cc(OC)c(OC)cc3CCN2C(=O)c2ccccc2)cc1 (racemic)	4.96	4.92	inactive	Activity [5]: inactive; Activity [4]: Active
COc1cc2c(cc1OC)C(COc1ccc(N(C)C)cc1)N(C(=O)c1cccc(Cl)c1)CC2 (racemic)		4.46		
COc1ccc(OCC2c3cc(OC)c(OC)cc3CCN2C(=O)CN2CCOCC2)cc1 (racemic)			inactive	
COc1ccc(OCC2c3cc(OC)c(OC)cc3CCN2C(=O)c2ccccc2C)cc1 (racemic)				Activity [7]: 70%
COc1ccc(OCC2c3ccc(C)cc3CCN2C(=O)c2ccccc2)cc1 (racemic)		4.62		
COc1ccc(CCC2c3cc(OC)c(OC)cc3CCN2C(=O)c2cccc(Br)c2)cc1 (racemic)	4.82	4.96	inactive	
COc1ccc(OCC2c3cc4c(cc3CCN2C(=O)c2ccccc2)OCO4)cc1 (racemic)				Activity [7]: 70%
COc1ccc(OCC2c3cc(OC)c(OC)cc3CCN2C(=O)c2cccc([N+](=O)[O-])c2)cc1 (racemic)	4.89	4.96		Activity [7]: 70%
COc1ccc(OCC2c3c(cc(OC)cc3OC)CCN2C(=O)c2cccc(Cl)c2)cc1 (racemic)	5.04			
CCOc1ccc(OCC2c3cc(OC)c(OC)cc3CCN2C(=O)c2cccc(Cl)c2)cc1 (racemic)				Activity [4]: Active
COc1ccc(OCC2c3cc(OC)c(OC)cc3CCN2C(=O)c2cccc(CCl)c2)cc1 (racemic)		4.77	inactive	Activity [4]: Active
COc1cc2c(cc1OC)CN(C(=O)c1ccccc1)CC2			inactive	

More lines, main results first:

pEC50 [1]	pEC50 [2]	Activity [3]	Compound	also measured
5.33	5.30		COc1ccc(OCC2c3ccc(C)cc3CCN2C(=O)c2cccc(Cl)c2)cc1 (racemic)	
5.55	5.55	inactive	COc1ccc(/C=C/C2c3cc(OC)c(OC)cc3CCN2C(=O)c2cccc(Br)c2)cc1 (racemic)	
5.28	5.29		COc1cc2c(cc1OC)C(COc1ccc(SC)cc1)N(C(=O)c1cccc(Cl)c1)CC2 (racemic)	
6.00	6.00	inactive	COc1ccc(/C=C/C2c3ccc(OC)cc3CCN2C(=O)c2cccc(Cl)c2)cc1 (racemic)	
5.44	5.49		COc1ccc(OCC2c3ccc(C)cc3CCN2C(=O)c2cccc(Br)c2)cc1 (racemic)	
5.89	5.96		COc1ccc(/C=C/C2c3cc(OC)c(OC)cc3CCN2C(=O)c2cccc(Cl)c2)cc1 (racemic)	
5.77	5.82	inactive	COc1ccc(/C=C/C2c3ccc(OC)cc3CCN2C(=O)c2cccc(Br)c2)cc1 (racemic)	
5.54	5.70	inactive	COc1ccc(OCC2c3ccc(OC)cc3CCN2C(=O)c2cccc(Br)c2)cc1 (racemic)	
5.72	5.32	inactive	COc1ccc(OCC2c3cc(OC)c(OC)cc3CCN2C(=O)c2cc(Cl)cc(Cl)c2)cc1 (racemic)	
	5.85		COc1ccc(OCC2c3cc(OC)c(OC)cc3CCN2C(=O)c2cccc(Cl)c2Cl)cc1 (racemic)	
5.66	6.05	inactive	COc1ccc(OCC2c3cc(OC)c(OC)cc3CCN2C(=O)c2cccc(Br)c2)cc1 (racemic)	Activity [5]: inactive
5.47	5.49		COc1ccc(OCC2c3cc4c(cc3CCN2C(=O)c2cccc(Br)c2)OCO4)cc1 (racemic)	
5.64	6.15		COc1ccc(OCC2c3ccc(OCc4ccccc4)cc3CCN2C(=O)c2ccccc2)cc1 (racemic)	
5.96	6.05		COc1ccc(OCC2c3cc(C)c(C)cc3CCN2C(=O)c2cccc(Br)c2)cc1 (racemic)	
5.31	5.40		COc1ccc(OCC2c3cc(OC)c(OC)cc3CCN2C(=O)c2cccc(I)c2)cc1 (racemic)	
5.27	5.43		COc1ccc(OCC2c3cc(OC)c(OC)cc3CCN2C(=O)c2cccc(C(Cl)Cl)c2)cc1 (racemic)	
	5.39		COc1ccc(OCC2c3cc(OC)c(OC)cc3CCN2C(=O)c2ccc(Cl)cc2)cc1 (racemic)	
5.44	5.54		COc1ccc(OCC2c3cc(OC)c(OC)cc3CCN2C(=O)c2cccc(-c3ccccc3)c2)cc1 (racemic)	
5.82	5.85		COc1ccc(OCC2c3cc(C)c(C)cc3CCN2C(=O)c2cccc(Cl)c2)cc1 (racemic)	
5.28	5.28		COc1ccc(OCC2c3cc(OC)c(OC)cc3CCN2C(=O)c2ccc(F)c(Cl)c2)cc1 (racemic)	
5.31	5.28		COc1ccc(OCC2c3cc(OC)c(OC)cc3CCN2C(=S)Nc2cccc(C)c2)cc1 (racemic)	
6.40	6.40		COc1ccc(OCC2c3ccc(OCc4ccccc4)cc3CCN2C(=O)c2cccc(Cl)c2)cc1 (racemic)	
4.92	5.24		COc1ccc(OCC2c3cc(OC)c(OC)cc3CCN2C(=O)c2cccc(OC)c2)cc1 (racemic)	Activity [4]: Active
